Data on five compounds can be found in ChEMBL document CHEMBL1125911, “Synthesis and biological activity of new HMG-CoA reductase inhibitors. 3. Lactones of 6-phenoxy-3,5-dihydroxyhexanoic acids” (J Med Chem, 1991).

What is called IC50 is the concentration needed to halve the response being measured. A low value points to greater potency in that assay. Broadly, the inhibition is the drop in the measured response relative to a control, in per cent. High values mean a strong effect, low ones a weak effect.

The test system of experiment [1] is Canis familiaris. Nature of the experiment: Tested in vivo for hypocholesterolemic activity by measuring its ability to decrease serum LDL-cholesterol, after oral administration of 25 mg/kg per day for 14 days in male Beagle dogs. The experiment is classed as functional, Canis lupus familiaris. The gist of the method: (§1)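 Male beagle dogs (n = 4) given neat compound in gelatine capsules daily at 3:00 p.m.; controls received empty capsules. After an overnight fast, venous blood was drawn at 8:00 a.m. Serum lipoproteins were separated by ultracentrifugation (densities 1.006/1.063/1.21). LDL-cholesterol reported as % change versus control.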

Experiment [2] concerns Oryctolagus cuniculus. The experiment can be described thus: Tested in vivo for hypocholesterolemic activity by measuring its ability to decrease serum total cholesterol, after oral administration of 10 mg/kg body wt. per day in normolipidemic NZW rabbits. In kind it is functional. Put shortly:
(§2)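 NZW rabbits (n = 5 or 6) dosed orally daily for 10 days. Serum total cholesterol reported as % change versus control. For 20 mg/kg, that dose was given on days 11-20 after 10 mg/kg, with the value read on day 20. Error given as SEM.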

The target in experiment [3] is T1, 3-hydroxy-3-methylglutaryl-coenzyme A reductase (Homo sapiens) (UniProt P04035).
T1 sequence (whole entry): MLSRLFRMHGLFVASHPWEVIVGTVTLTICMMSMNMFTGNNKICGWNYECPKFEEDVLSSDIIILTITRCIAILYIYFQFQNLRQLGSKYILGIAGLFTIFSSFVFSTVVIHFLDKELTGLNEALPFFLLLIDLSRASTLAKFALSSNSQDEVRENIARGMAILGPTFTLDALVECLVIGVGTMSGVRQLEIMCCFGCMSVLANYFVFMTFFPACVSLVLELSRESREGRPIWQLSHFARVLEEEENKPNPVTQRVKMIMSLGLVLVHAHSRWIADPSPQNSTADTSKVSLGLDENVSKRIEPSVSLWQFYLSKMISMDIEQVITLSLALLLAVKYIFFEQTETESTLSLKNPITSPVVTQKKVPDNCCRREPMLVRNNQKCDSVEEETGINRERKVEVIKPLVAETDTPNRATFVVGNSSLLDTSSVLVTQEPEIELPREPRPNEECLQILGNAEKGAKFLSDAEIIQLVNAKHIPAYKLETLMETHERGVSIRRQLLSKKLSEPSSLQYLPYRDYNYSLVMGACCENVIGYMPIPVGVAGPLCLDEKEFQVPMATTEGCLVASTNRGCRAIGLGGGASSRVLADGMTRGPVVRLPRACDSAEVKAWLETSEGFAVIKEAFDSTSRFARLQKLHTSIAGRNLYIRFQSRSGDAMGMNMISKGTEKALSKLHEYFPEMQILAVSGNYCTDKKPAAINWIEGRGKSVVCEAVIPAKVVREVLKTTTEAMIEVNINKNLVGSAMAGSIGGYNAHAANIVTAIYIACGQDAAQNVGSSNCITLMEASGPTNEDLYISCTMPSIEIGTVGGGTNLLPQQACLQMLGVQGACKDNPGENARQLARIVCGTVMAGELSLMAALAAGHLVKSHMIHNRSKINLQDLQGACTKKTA
The experiment can be described thus: (§3) Inhibition of HMG-CoA reductase compared to mevinolin. In kind it is functional. The gist of the method: (§4)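 Solubilized, partially purified rat liver HMG-CoA reductase. IC50 from four or five inhibitor concentrations. Relative potency compared IC50 with mevinolin (set to 100), corrected for molecular weight.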

The target in experiment [4] is T2, 3-hydroxy-3-methylglutaryl-coenzyme A reductase (Homo sapiens, UniProt P04035).
T2 sequence (P04035 whole entry): T1 sequence (whole entry)
The experiment can be described thus: Inhibition of the incorporation of sodium [14C]acetate into cholesterol in HEP G2 cells. The experiment is classed as functional, cell-based, HepG2.

In experiment [5] the test system is Oryctolagus cuniculus. The experiment can be described thus: Tested in vivo for hypocholesterolemic activity by measuring its ability to decrease serum total cholesterol, after oral administration of 75 mg/kg body wt. per day in normolipidemic NZW rabbits; Very potent. In kind it is functional, organism-based. Details: dose 75 mg/kg, route oral.
In experiment [6] the test system is Canis familiaris. The experiment can be described thus: Tested in vivo for hypocholesterolemic activity by measuring its ability to decrease serum LDL-cholesterol, after oral administration of 10 mg/kg per day for 14 days in male Beagle dogs. In kind it is functional, Canis lupus familiaris. Put shortly:
as §1

Experiment [7] deals with Oryctolagus cuniculus. The experiment can be described thus: Tested in vivo for hypocholesterolemic activity by measuring its ability to decrease serum total cholesterol, after oral administration of 20 mg/kg body wt. per day in normolipidemic NZW rabbits. In kind it is functional. Put shortly: as §2
The target in experiment [8] is T3, 3-hydroxy-3-methylglutaryl-coenzyme A reductase (Rattus norvegicus, UniProt P51639).
T3 sequence (P51639 whole entry): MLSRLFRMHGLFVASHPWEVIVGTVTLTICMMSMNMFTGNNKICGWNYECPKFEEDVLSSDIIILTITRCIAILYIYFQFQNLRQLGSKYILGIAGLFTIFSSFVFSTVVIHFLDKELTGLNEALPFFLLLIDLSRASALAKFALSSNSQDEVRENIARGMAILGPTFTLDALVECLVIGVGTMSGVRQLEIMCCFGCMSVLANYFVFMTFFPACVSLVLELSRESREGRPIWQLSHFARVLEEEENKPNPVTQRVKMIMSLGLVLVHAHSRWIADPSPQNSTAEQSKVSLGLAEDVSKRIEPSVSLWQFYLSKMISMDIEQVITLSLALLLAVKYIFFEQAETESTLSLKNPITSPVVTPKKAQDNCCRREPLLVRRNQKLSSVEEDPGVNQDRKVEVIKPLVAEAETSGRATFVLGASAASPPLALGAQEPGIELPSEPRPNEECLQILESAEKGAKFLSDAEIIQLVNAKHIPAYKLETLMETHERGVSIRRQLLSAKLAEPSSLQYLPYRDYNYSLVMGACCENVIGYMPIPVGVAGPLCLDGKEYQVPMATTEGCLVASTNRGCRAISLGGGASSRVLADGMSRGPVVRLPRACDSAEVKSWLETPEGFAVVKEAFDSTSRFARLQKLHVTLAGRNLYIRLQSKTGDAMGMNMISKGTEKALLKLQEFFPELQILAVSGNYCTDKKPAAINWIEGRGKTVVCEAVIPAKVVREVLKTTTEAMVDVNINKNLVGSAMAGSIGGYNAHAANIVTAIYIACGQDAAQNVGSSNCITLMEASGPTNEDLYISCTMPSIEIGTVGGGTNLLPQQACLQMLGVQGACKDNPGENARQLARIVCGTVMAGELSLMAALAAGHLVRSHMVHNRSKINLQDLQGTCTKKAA
The experiment can be described thus: In vitro inhibition of HMG-CoA reductase in solubilized rat liver.

Experiment [9] concerns the target T4, 3-hydroxy-3-methylglutaryl-coenzyme A reductase (Rattus norvegicus) (UniProt P51639).
T4 sequence (whole entry): T3 sequence (P51639 whole entry)
The experiment is described as §3. The gist of the method: as §4

Experiment [10] deals with T3, 3-hydroxy-3-methylglutaryl-coenzyme A reductase. The experiment can be described thus: In vitro inhibition of solubilized HMG-CoA reductase in rat liver.
In experiment [11] the test system is Rattus norvegicus. Nature of the experiment: Compound was tested for effect on serum LDL after oral administration of 100 mg/kg in male rats. The experiment is classed as functional. Put shortly: (§5)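 Male HOE:WISKf (SPF 71) rats, initial body weight over 180 g, n = 10 per group, dosed once daily in the morning by gavage in polyethylene glycol 400 for 7 days; controls received vehicle. Fasted after last dose, bled retroorbitally 24 h later under mild ether. Liver and body weight recorded. Pooled group serum was ultracentrifuged into VLDL (<1.006), LDL (1.006-1.04) and HDL (1.04-1.21). Values are % change versus control.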

Experiment [12] relates to Rattus norvegicus. Nature of the experiment: Compound was tested for effect on liver weight after oral administration of 100 mg/kg in male rats. The experiment is classed as functional. The gist of the method:
as §5

Experiment [13] deals with Rattus norvegicus. The experiment can be described thus: Compound was tested for effect on serum LDL after oral administration of 30 mg/kg in male rats. The experiment is classed as functional. The gist of the method:
as §5

The subject of experiment [14] is Rattus norvegicus. Nature of the experiment: Compound was tested for effect on liver weight after oral administration of 30 mg/kg in male rats. The experiment is classed as functional. The gist of the method:
as §5

Experiment [15] has as its system Rattus norvegicus. Nature of the experiment: Compound was tested for effect on body weight after oral administration of 30 mg/kg in male rats. In kind it is functional. The gist of the method:
as §5

Experiment [16] has as its system Rattus norvegicus. The experiment can be described thus: Compound was tested for effect on body weight after oral administration of 100 mg/kg in male rats. The experiment is classed as functional. The gist of the method:
as §5

Experiment [17] concerns Rattus norvegicus. Nature of the experiment: Compound was tested for effect on serum VLDL after oral administration of 100 mg/kg in male rats. In kind it is functional. Put shortly: as §5
The test system of experiment [18] is Rattus norvegicus. Nature of the experiment: Compound was tested for effect on serum VLDL after oral administration of 30 mg/kg in male rats. The experiment is classed as functional. Put shortly: as §5
Experiment [19] has as its system Rattus norvegicus. The experiment can be described thus: Compound was tested for effect on serum HDL after oral administration of 30 mg/kg in male rats. In kind it is functional. The gist of the method:
as §5

The species named for experiment [20] is Rattus norvegicus. The experiment can be described thus: In vitro inhibition of microsomal lipid peroxidation. The experiment is classed as functional. Put shortly: (§6)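 Rat liver microsomes in 50 mM Tris-HCl pH 7.4 with 100 mM KCl and 6.0 mM MgCl2, final protein 0.4 mg/mL. Peroxidation was started with ADP (2 mM)/FeCl3 (10 μM) plus an NADPH-regenerating system. Incubation 30 min at 37 °C with shaking. Thiobarbituric acid reactive substances were read at 535 nm.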

The species named for experiment [21] is Rattus norvegicus. The experiment can be described thus: Compound was tested for inhibition of microsomal lipid peroxidation and the potency relative to terbufucine was determined. In kind it is functional. The gist of the method:
as §6

Experiment [22] concerns Rattus norvegicus. The experiment can be described thus: Compound was tested for effect on serum HDL after oral administration of 100 mg/kg in male rats. In kind it is functional. The gist of the method:
as §5

Experiment [23] is filed under the species Rattus norvegicus. The experiment can be described thus: In vitro inhibition of microsomal lipid peroxidation at 10e-5 M concentration. In kind it is functional. Put shortly:
as §6

The subject of experiment [24] is Canis familiaris. The experiment can be described thus: Tested in vivo for hypocholesterolemic activity by measuring its ability to decrease serum LDL-cholesterol, after oral administration of 10 mg/kg per day for 19 days in male Beagle dogs.
For experiment [25], the system named is Rattus norvegicus. Nature of the experiment: In vivo inhibition of hepatic cholesterol de novo synthesis in rat after oral administration of 5 mg/kg dose. The experiment is classed as functional.

In the case of `CC(C)c1cc(-c2ccc(F)cc2)c(OCC(O)C[C@@H](O)CC(=O)[O-])c(C(C)C)c1.[Na+]` (some centres not stated), the Change with Canis familiaris [1] was -21%; in the experiment with Oryctolagus cuniculus [2], -32%; in the experiment with Canis familiaris [6] it was -10%; in the experiment with Oryctolagus cuniculus [7], -37%. The figures for the Relative potency in experiment [3] and in experiment [9] were 150 and 300, respectively. In addition, the IC50 in [4] was 30 nM; in the experiment with Oryctolagus cuniculus [5] it was “Very potent”; in experiment [8] it was 2.7 nM.
`CC(C)c1cc(-c2ccc(F)cc2)c(/C=C/[C@@H](O)C[C@@H](O)CC(=O)[O-])c(C(C)C)n1.[Na+]`: the 50% inhibitory concentration (IC50) in experiment [10] is 3 nM; in the experiment with Oryctolagus cuniculus [5], “Very potent”.
Take `CC(C)c1cc(SC(C)(C)Sc2cc(-c3ccc(F)cc3)c(OCC(O)C[C@@H](O)CC(=O)[O-])c(C(C)C)c2)cc(-c2ccc(F)cc2)c1[O-].[Na+].[Na+]` (some centres not stated): the Change is on record as -16% in the experiment on Rattus norvegicus [11]; 1% with Rattus norvegicus [12]; -26% in the experiment with Rattus norvegicus [13]; 3% with Rattus norvegicus [14]; 5% in the experiment with Rattus norvegicus [15]; 5% in the experiment on Rattus norvegicus [16]. In addition, the Change with Rattus norvegicus [17] is 13%; in the experiment with Rattus norvegicus [18], 12%; in the experiment with Rattus norvegicus [19], 13%; in the experiment with Rattus norvegicus [22], -3%. The values for the Relative potency (in experiment [3]; in the experiment filed under Rattus norvegicus [21]; in experiment [9]) were under 3, 4 and 15, respectively. The IC50 was over 1700 nM in [4], 2700 nM in the experiment filed under Rattus norvegicus [20] and 30 nM in experiment [8].
As for `CC(C)c1cc(SC(C)(C)Sc2cc(-c3ccc(F)cc3)c(OC[C@H](O)C[C@@H](O)CC(=O)[O-])c(C(C)C)c2)cc(-c2ccc(F)cc2)c1OC[C@H](O)C[C@@H](O)CC(=O)[O-].[Na+].[Na+]`, the Change in the experiment on Rattus norvegicus [11] was -52%; with Rattus norvegicus [12] it was -1%; with Rattus norvegicus [16], 5%; in the experiment with Rattus norvegicus [17], -23%; in the experiment on Rattus norvegicus [22], 9%. In addition, the Relative potency in [3] was under 5; in the experiment filed under Rattus norvegicus [21] it was under 0.1; in experiment [9] it was 37. Moreover, the half-maximal inhibitory concentration (IC50) is over 1000 nM in experiment [4] and 10 nM in experiment [8]. This compound also came in with an inhibition in the experiment listed under Rattus norvegicus [23] of under 10%.
As for `CC[C@H](C)C(=O)O[C@H]1C[C@@H](C)C=C2C=C[C@H](C)[C@H](CC[C@@H]3C[C@@H](O)CC(=O)O3)[C@H]21` [LOVASTATIN], the Change in the experiment with Canis familiaris [24] was -20%; in the experiment with Oryctolagus cuniculus [2], -25%; with Oryctolagus cuniculus [7], -27%. Also, the Cholesterol in the experiment with Rattus norvegicus [25] is 14%.
